Compound activity: PubChem BioAssay, Johns Hopkins Ion Channel Center
This is a sample that favours compounds with a hit; in the whole collection about 2.3% have one here.
TRPC4 inh: TRPC4 (mouse) channel inhibition; 300,000 tested, 0.39% active; AID 2247; B-score at 10 µM; HEK293 TRPC4beta/mu-opioid, DAMGO-evoked Fluo4 calcium flux; hits give low values; Q9QUQ5;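 active = B-score over 3 SD under the library average, no early fluorescence shift, positive overall ratio signal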
Target sequence (Q9QUQ5 whole entry, looked up): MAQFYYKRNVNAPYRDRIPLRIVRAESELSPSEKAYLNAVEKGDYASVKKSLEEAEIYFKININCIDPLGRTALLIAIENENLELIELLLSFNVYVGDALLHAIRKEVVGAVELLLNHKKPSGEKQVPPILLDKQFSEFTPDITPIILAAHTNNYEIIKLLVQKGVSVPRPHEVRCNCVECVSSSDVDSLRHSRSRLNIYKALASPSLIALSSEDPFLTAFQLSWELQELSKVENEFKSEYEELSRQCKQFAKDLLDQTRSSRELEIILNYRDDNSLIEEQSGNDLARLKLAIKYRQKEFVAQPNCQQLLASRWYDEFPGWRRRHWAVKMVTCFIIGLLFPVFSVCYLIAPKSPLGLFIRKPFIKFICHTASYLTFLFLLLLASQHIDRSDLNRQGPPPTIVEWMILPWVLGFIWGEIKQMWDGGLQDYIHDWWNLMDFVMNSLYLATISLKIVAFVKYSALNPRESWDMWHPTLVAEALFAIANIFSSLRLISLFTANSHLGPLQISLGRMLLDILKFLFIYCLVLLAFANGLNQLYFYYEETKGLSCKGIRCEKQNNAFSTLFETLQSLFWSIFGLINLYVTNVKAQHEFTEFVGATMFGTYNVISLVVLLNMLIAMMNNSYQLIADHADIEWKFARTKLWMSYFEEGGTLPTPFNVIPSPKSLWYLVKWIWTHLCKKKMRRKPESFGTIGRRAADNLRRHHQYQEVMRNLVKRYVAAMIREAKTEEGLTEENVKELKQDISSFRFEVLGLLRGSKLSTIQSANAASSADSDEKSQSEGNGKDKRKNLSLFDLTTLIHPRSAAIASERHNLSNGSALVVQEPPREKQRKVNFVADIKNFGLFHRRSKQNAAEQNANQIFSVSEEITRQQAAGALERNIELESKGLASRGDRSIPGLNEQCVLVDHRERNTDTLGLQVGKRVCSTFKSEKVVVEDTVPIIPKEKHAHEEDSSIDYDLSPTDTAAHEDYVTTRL
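Assay system: HEK293 cells with stable TRPC4beta plus mu-opioid receptor expression. Dosing: single dose. Measured by: Fluo4 Ca2+ flux fluorescence. Also added: DAMGO in two steps, submaximal then maximal. Read-out: B score from integrated Fluo4 fluorescence ratio.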
TRPC4 agonist: opens the mouse TRPC4 cation channel | HEK293 TRPC4beta/mu-opioid, Fluo4 calcium fluorescence; hits give high values | B-score at 10 µM | 310,000 tested, 0.49% active;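 active = B-score above 5 SD of library B-scores, and initial fluorescence ratio not above library mean plus 5 SD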;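 note: positive B-score marks a calcium rise read as TRPC4 activation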
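Assay system: HEK293 cells stably co-expressing mouse TRPC4beta and mu-opioid receptor / Timing: Fluo4 dye loading 45 min at room temperature, 110 s recording / Signal: Fluo4 calcium-sensitive dye fluorescence, kinetic, 1 Hz baseline / Read-out: integrated baseline-normalised fluorescence ratio, converted to per-well B score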
TRPC4 PAM: allosterically enhances the mouse TRPC4 cation channel | 310,000 tested, 0.42% active | B-score at 10 µM | Q9QUQ5 | HEK293 TRPC4beta/mu-opioid, DAMGO EC20, Fluo-4 Ca2+ flux; hits give high values;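 active = B-score of calcium response area above 5 SD of library B-scores, with initial fluorescence ratio within 5 SD of library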;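 note: B-score of integrated fluorescence ratio over time as area under calcium response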
TRPC6 act: mouse TRPC6 channel activation. Q61143. HEK293-TRPC6 membrane potential dye fluorescence; hits give high values. B-score at 10 µM. 310,000 tested, 0.13% active. AID 2550;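 active = B-score of the integrated fluorescence ratio above library mean plus 3 SD, and starting fluorescence ratio within library mean plus 5 SD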;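 note: higher score means more depolarization so channel activation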
TRPC6 inh: blocks the mouse TRPC6 cation channel; HEK293-TRPC6, membrane potential dye, ACh-evoked depolarization; hits give low values; B-score at 10 µM; 310,000 tested, 1.1% active; AID 2553;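 active = B-score under library mean minus 3 SD, initial fluorescence not abnormally high, positive integrated signal ratio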;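 note: B-score derived from integrated fluorescence ratio over the kinetic read; more negative B-score means stronger inhibition of depolarization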
TRPC4 spec 2: mouse TRPC4 off-target activity of TRPC6 inhibitors, second screen | 920 tested, 42% active | AID 2776 | HEK293 TRPC4/MOR, membrane potential dye fluorescence; channel activated by saturating DAMGO dose | inhibition, % at 10 µM | shares compounds with TRPC6 inh;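 active = compounds whose fluorescence signal differed from control wells by over 3 SD, either direction, in both duplicate plates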
TRPC4 spec: mouse TRPC4 off-target activity of TRPC6 inhibitors | shares compounds with TRPC6 inh | HEK293 TRPC4/mu-opioid, membrane potential fluorescence | activity change, negative = inhibition, % at 10 µM | 920 tested, 61% active | AID 2777;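 active = rise or fall in signal beyond 3 SD of buffer-only wells in both replicate plates, either sign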;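 note: integrated kinetic ratio of fluorescence range over baseline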
HEK293 MPD ctr 2-1: second counter-screen for TRPC6 inhibitors: parental HEK293 cells. 920 tested, 31% active. signal change vs control, % at 10 µM. shares compounds with TRPC6 inh. parental HEK293 membrane potential dye fluorescence; maximal acetylcholine challenge after compound addition;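 active = membrane potential signal moving either way by over 3 SD of the maximum-effect control, in both duplicate plates, meaning non-specific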
HEK293 MPD ctr-1: checks TRPC6 inhibitor effects in parental HEK293 cells | 920 tested, 60% active | membrane potential signal change, % at 10 µM | parental HEK293 membrane potential dye fluorescence | shares compounds with TRPC6 inh;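 active = membrane potential signal shifting up or down by more than 3 SD of buffer-only wells, on both duplicate plates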
HEK293 MPD ctr-2: counter-screen for TRPC6 modulators: effect in parental HEK293 cells; shares compounds with TRPC6 inh; membrane potential dye fluorescence; membrane potential signal change, % at 10 µM; 2,400 tested, 51% active;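 active = membrane potential signal moves up or down beyond 5 SD from buffer-only wells, on both duplicate plates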
HEK293 MPD ctr 2-2: parental HEK293 nonspecific activity of TRPC6 modulators, second screen; shares compounds with TRPC6 inh; membrane potential dye fluorescence; after compound, maximal acetylcholine stimulation; inhibition, % at 10 µM; 2,400 tested, 14% active; AID 488926;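 active = membrane potential signal drops by more than 5 SD from the mean control signal, in both duplicate plates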;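 note: plate controls were acetylcholine ECmax control wells for no effect and buffer only wells for full effect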
TRPC4 ctr mod: mouse TRPC4 off-target activity of TRPC6 modulators; shares compounds with TRPC6 inh; HEK293 TRPC4/mu-opioid, membrane potential fluorescence; percent change from control (negative = decrease, positive = increase), % at 10 µM; 2,400 tested, 69% active;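 active = membrane potential signal moved up or down beyond 5 SD of buffer control wells, in both duplicate plates, actives on both sides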;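 note: plate controls were assay buffer wells for no effect and DAMGO maximal-effect wells for full effect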
TRPC4/MOR inh 2: second check of whether TRPC6 modulators also affect mouse TRPC4; shares compounds with TRPC6 inh; AID 488928; 2,400 tested, 55% active; inhibition, % at 10 µM; HEK293 TRPC4/mu-opioid, membrane potential dye fluorescence; stimulated with maximal-effect DAMGO;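 active = drop in membrane potential signal beyond 5 SD of the control wells in both duplicate plates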;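 note: TRPC4 counter screen for TRPC6 hits run under conditions tuned for TRPC6 not TRPC4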
TRPC6 block conf: mouse TRPC6 inhibitor confirmation; shares compounds with TRPC6 inh; HEK293-TRPC6, membrane potential dye, ACh-evoked depolarization; inhibition, % at 10 µM; 3,300 tested, 43% active; AID 488960;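 active = fluorescence ratio falls more than 5 SD below the full-stimulation control mean, in both duplicate runs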;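 note: integrated fluorescence ratio of peak minus minimum over baseline after agonist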
TRPC6 act conf: mouse TRPC6 activator confirmation; shares compounds with TRPC6 inh; 2,800 tested, 11% active; HEK293-TRPC6 membrane potential dye fluorescence, FDSS; activation, % at 10 µM;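 active = ratio signal rise beyond 5 SD above unstimulated control wells' mean, seen in both duplicate runs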;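 note: plate controls were buffer EC0 wells for no effect and acetylcholine ECmax response for full effect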
Numbers without * were called inactive; i = inactive; x = no result shown; + = active, no number.

SMILES | TRPC4 inh | TRPC4 agonist | TRPC4 PAM | TRPC6 act | TRPC6 inh | HEK293 MPD ctr-2 | HEK293 MPD ctr 2-2 | TRPC4 ctr mod | TRPC4/MOR inh 2 | TRPC6 block conf | TRPC6 act conf | others
CCN(CC)CC#CCC(O)(c1ccccc1)C1CCCC1 (stereo not given) | i | i | i | i | -6.45* | 156.5%* | 99.5%* | 29.5%* | i | 75.0%* | x
CCN(CCn1cccn1)C(=O)c1cc(COc2ccc(F)cc2Cl)on1 | i | i | i | i | i | x | x | x | x | x | x
Cc1occc1C(=O)/C(C#N)=C/c1ccc(O)c(Br)c1 | i | 46* | i | 72.8* | i | + | 107.0%* | 236.5%* | i | x | 508.0%*
N=c1c(C(=O)NCC2CCCO2)cc2c(=O)n3ccccc3nc2n1Cc1ccco1 (stereo not given) | i | i | i | i | -5.28* | i | 75.5%* | 13.0%* | i | i | i
CS(=O)(=O)N(CC(=O)Nc1ccc2c(c1)OCCO2)Cc1ccc(Cl)cc1 | i | i | i | i | i | x | x | x | x | x | x
CCCCNC(=O)c1ccc(S(=O)(=O)c2ccc(Cl)cc2)c(NC(C)=O)c1 | i | i | i | i | i | x | x | x | x | x | x
COc1ccc2cc(C(=O)N/N=C/c3sc4ccccc4c3O)ccc2c1 | i | i | i | 72.4* | i | 138.5%* | 108.5%* | 261.0%* | i | x | 38.5%*
COCc1ccc(C(=O)N2CCCC(Nc3ccc(C(C)C)cc3)C2)o1 (stereo not given) | i | i | i | i | i | x | x | x | x | x | x
c1ccc(-c2cnnc(N3CCCCC3)n2)cc1 | i | i | i | i | -6.94* | x | x | x | x | 71.7%* | x | TRPC4 spec 2=i;TRPC4 spec=0.7%*;HEK293 MPD ctr 2-1=i;HEK293 MPD ctr-1=i
CCOc1ccccc1N1CCN(S(=O)(=O)c2ccc(F)c(F)c2)CC1 | i | i | i | i | i | x | x | x | x | x | x
O=Cc1coc2ccc3ccccc3c2c1=O | i | i | i | i | i | x | x | x | x | x | x
Clc1ccc(CNC2CCN(Cc3ccccc3)CC2)cc1 | i | i | i | i | -6.01* | i | i | i | 55.0%* | i | x
Cc1ccc(C(=O)Nc2ccccc2N2CCCC2)cc1 | i | i | i | i | i | x | x | x | x | x | x
COc1cccc(-c2nc(N3CCN(C)CC3)c3ccccc3n2)c1O | i | i | i | i | -9.91* | -217.5%* | i | -44.0%* | 71.5%* | 51.5%* | i
CCOc1cc(NC(=S)NCCc2ccccc2)c(OCC)cc1NC(C)=O | i | i | i | i | i | x | x | x | x | x | x
NS(=O)(=O)c1ccc(CCNC(=O)NC2(C(F)(F)F)Oc3ccccc3O2)cc1 | i | i | i | i | -5.74* | i | i | i | i | i | i
O=C(NNC(=O)C1CC=CCC1)c1ccccc1Cl (stereo not given) | i | i | i | i | i | x | x | x | x | x | x
Cc1cc(C)cc(N(CCC#N)C(=O)COC(=O)C2CCN(c3ccc(C(F)(F)F)cn3)CC2)c1 | i | i | i | i | -6.42* | i | i | 13.5%* | i | i | i
COc1ccc(CCNC(=O)C2CCN(C(=O)c3ccc(F)cc3)CC2)cc1 | i | i | i | i | i | x | x | x | x | x | x
Cc1c(NC(=O)C(C)OC(=O)CCOc2ccccc2)c(=O)n(-c2ccccc2)n1C (stereo not given) | i | i | i | i | i | x | x | x | x | x | x
Cc1ccc(C)c(C(=O)c2c(C)nc3sccn23)c1 | i | i | i | i | -6.11* | i | i | 10.0%* | i | i | i
CCCc1nc(NCCO)c(C#N)c2c1CCCC2 | i | i | i | i | i | x | x | x | x | x | x
CCOc1cc(S(=O)(=O)N2CCCCCC2)ccc1F | i | i | i | i | -6.72* | x | x | x | x | i | i | TRPC4 spec 2=i;TRPC4 spec=i;HEK293 MPD ctr 2-1=i;HEK293 MPD ctr-1=i
CCC(COC(=O)Nc1cccc(C)c1)NC(=O)OCC(C)C (stereo not given) | i | i | i | i | -5.09* | i | i | i | i | i | i
O=C(NCC(=O)N1CC(O)CC1C(=O)N1CC(O)CC1C(=O)OCc1ccccc1)OCc1ccccc1 (stereo not given) | i | i | i | i | i | x | x | x | x | x | x
SMILES | TRPC4 inh | TRPC4 agonist | TRPC4 PAM | TRPC6 act | TRPC6 inh | HEK293 MPD ctr-2 | HEK293 MPD ctr 2-2 | TRPC4 ctr mod | TRPC4/MOR inh 2 | TRPC6 block conf | TRPC6 act conf | others
Cc1ccc(-c2nnn(CC(=O)N(CCO)C(C(=O)NC3CCCC3)c3ccc(F)cc3)n2)o1 (stereo not given) | i | i | i | i | i | x | x | x | x | x | x
Cc1c(C(N)=O)sc2ncn(CC(=O)N3CCC(C)CC3)c(=O)c12 | i | i | i | i | i | x | x | x | x | x | x
Cc1sc(NC(=O)c2ccco2)c(C(c2cccnc2)N2CCN(c3ccc(F)cc3)CC2)c1C (stereo not given) | i | i | i | i | i | x | x | x | x | x | x
Cc1ccc(-c2nc(C(=O)NCCCN(C)C)cc3c2[nH]c2ccccc23)cc1 | i | i | i | i | -9.78* | x | x | x | x | 78.3%* | i | TRPC4 spec 2=30.0%*;TRPC4 spec=-21.3%*;HEK293 MPD ctr 2-1=30.0%*;HEK293 MPD ctr-1=-255.0%*
CCOC(=O)c1c(-c2ccccc2)csc1NC(=O)/C(C#N)=C/c1ccc(O)c(OC)c1 | i | i | i | 35.3* | i | 438.0%* | i | 91.5%* | i | i | 129.0%*
CCOC(=O)c1cnc2c(Cl)cccc2c1NCCN(C)C | i | i | i | i | -9.18* | x | x | x | x | 72.6%* | i | TRPC4 spec 2=68.0%*;TRPC4 spec=-26.2%*;HEK293 MPD ctr 2-1=18.0%*;HEK293 MPD ctr-1=-448.0%*
